Data on 20 compounds can be found in ChEMBL document CHEMBL3352028, “SAR studies on tetrahydroisoquinoline derivatives: the role of flexibility and bioisosterism to raise potency and selectivity toward P-glycoprotein” (J Med Chem, 2014).

Broadly, the efflux ratio is a quotient of directional permeabilities that is used to spot active efflux. As a reminder, the pEC50 is the EC50 on a negative log10 scale, so that one unit is a factor of ten.

A short description of series [1]: Efflux ratio of apparent permeability from basolateral to apical side over apical to basolateral side in human Caco2 cells at 100 uM after 120 mins by UV-Vis spectrophotometry. The format is ADME, cell-based. To be noted: Caco-2. A digest of the protocol: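 Caco-2 cells seeded at 10 000 cells/well and grown 21 days, medium changed every 48 h for 6 days then daily; TEER checked before and after, generally >1000 Ω. Monolayers preincubated twice in HBSS (pH 7.4) 30 min at 37 °C. Drug at 100 μM in HBSS on apical or basolateral side, 120 min at 37 °C. Both sides sampled, drug quantified by UV-vis against a calibration curve. Papp computed from acceptor concentration, volume, membrane area (0.11 cm2) and time (7200 s). Ratio taken as B→A over A→B.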

Series [2] deals with Multidrug resistance-associated protein 1 (Homo sapiens, UniProt P33527). Description: Inhibition of MRP1 (unknown origin) over-expressed in MDCK cells assessed as calcein accumulation incubated for 30 mins prior to Calcein-AM addition measured after 30 mins by fluorescence assay. To be noted: for EC50: mdck; for pEC50: read-out: EC50. The format is cell-based. The procedure, abridged:
(§1)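 MDCK-MDR1 or MDCK-MRP1 cells at 50 000 cells/well, confluent overnight. Compounds in culture medium for 30 min at 37 °C, then Calcein-AM added (2.5 μM final) for a further 30 min. Washed three times with ice-cold PBS, fluorescence read at ex 485, em 535 nm. Percent increase over untreated basal level fitted against log dose to give EC50.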

Series [3] has as its target ATP-dependent translocase ABCB1 (Homo sapiens, UniProt P08183). Description: Inhibition of MDR1 (unknown origin) over-expressed in MDCK cells assessed as calcein accumulation incubated for 30 mins prior to Calcein-AM addition measured after 30 mins by fluorescence assay. Format: cell-based. The following applies: for pEC50: read-out: EC50. A digest of the protocol:
as §1

The target of series [4] is T1, Broad substrate specificity ATP-binding cassette transporter ABCG2 (Homo sapiens, UniProt Q9UNQ0).
T1 sequence (Q9UNQ0 whole entry): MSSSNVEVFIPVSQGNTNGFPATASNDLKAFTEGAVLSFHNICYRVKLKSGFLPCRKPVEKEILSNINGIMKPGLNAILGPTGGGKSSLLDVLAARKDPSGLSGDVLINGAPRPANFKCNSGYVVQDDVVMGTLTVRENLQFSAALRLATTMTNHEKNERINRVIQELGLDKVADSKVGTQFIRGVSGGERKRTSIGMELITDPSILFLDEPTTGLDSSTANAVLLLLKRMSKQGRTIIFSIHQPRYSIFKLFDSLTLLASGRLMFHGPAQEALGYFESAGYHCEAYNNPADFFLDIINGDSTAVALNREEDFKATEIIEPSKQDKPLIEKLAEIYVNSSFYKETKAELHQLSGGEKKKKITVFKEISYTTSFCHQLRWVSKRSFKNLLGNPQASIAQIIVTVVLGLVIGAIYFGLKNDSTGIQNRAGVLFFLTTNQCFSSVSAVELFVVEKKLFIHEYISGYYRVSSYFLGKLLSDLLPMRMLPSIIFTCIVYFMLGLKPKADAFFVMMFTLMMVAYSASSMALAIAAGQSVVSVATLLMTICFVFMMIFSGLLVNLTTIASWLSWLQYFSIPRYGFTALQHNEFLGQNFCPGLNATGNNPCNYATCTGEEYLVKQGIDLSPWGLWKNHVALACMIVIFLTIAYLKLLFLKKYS
Description: Inhibition of BCRP (unknown origin) over-expressed in MDCK cells assessed as Hoechst 33342 accumulation incubated for 30 mins prior to Hoechst 33342 addition measured after 30 mins by fluorescence assay. Format: cell-based. To be noted: 0.5 h. A digest of the protocol:
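MDCK-BCRP cells at 30 000 cells/well, confluent overnight. Compounds in culture medium for 30 min at 37 °C, then Hoechst 33342 added (8 μM final) for 30 min. Cells fixed 20 min in 4% PFA protected from light, washed three times with ice-cold PBS, fluorescence read at ex 340/35, em 485/20 nm. Increase over untreated basal level fitted against log dose to give EC50.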

Each structure is given as a SMILES string. pEC50: −log10 of the molar value.

Multidrug resistance-associated protein 1, sequence (P33527 whole entry): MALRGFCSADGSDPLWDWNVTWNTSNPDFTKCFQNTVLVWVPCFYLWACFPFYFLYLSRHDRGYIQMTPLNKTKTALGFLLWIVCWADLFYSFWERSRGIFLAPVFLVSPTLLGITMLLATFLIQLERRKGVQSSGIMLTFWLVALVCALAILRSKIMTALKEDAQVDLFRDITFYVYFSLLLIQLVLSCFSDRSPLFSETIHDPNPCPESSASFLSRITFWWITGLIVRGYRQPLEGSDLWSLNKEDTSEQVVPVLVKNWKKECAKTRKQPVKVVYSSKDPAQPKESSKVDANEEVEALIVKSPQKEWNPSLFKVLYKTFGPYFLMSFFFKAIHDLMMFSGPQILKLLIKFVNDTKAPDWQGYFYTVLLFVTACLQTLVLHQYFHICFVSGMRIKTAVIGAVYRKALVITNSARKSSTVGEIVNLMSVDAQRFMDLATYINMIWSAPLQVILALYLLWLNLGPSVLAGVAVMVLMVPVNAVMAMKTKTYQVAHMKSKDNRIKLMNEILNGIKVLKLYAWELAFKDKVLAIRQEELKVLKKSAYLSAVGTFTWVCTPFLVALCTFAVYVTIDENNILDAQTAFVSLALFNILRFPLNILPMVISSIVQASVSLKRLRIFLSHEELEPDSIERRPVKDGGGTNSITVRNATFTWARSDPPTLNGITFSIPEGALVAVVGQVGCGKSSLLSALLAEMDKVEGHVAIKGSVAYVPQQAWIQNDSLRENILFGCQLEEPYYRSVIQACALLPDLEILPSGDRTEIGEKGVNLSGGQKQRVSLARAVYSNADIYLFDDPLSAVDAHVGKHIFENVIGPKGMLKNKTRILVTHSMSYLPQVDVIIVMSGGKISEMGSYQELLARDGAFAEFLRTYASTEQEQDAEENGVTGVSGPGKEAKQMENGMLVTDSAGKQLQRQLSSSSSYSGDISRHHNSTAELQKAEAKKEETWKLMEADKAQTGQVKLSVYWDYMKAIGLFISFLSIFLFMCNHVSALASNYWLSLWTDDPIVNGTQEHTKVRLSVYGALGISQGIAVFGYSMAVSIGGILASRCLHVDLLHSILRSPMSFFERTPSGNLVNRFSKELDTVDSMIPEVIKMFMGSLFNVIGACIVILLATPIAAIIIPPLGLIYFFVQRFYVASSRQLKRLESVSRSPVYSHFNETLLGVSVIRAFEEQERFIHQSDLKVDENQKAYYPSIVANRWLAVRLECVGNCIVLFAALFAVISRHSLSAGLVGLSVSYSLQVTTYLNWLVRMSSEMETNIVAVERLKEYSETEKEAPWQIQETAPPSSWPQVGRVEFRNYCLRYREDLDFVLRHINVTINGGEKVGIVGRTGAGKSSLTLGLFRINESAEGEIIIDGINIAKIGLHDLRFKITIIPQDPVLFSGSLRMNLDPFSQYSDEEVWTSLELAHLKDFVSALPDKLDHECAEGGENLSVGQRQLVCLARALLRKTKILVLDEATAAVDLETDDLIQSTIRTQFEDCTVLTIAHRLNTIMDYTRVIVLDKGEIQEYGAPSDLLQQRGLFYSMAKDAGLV
ATP-dependent translocase ABCB1, sequence (P08183 whole entry): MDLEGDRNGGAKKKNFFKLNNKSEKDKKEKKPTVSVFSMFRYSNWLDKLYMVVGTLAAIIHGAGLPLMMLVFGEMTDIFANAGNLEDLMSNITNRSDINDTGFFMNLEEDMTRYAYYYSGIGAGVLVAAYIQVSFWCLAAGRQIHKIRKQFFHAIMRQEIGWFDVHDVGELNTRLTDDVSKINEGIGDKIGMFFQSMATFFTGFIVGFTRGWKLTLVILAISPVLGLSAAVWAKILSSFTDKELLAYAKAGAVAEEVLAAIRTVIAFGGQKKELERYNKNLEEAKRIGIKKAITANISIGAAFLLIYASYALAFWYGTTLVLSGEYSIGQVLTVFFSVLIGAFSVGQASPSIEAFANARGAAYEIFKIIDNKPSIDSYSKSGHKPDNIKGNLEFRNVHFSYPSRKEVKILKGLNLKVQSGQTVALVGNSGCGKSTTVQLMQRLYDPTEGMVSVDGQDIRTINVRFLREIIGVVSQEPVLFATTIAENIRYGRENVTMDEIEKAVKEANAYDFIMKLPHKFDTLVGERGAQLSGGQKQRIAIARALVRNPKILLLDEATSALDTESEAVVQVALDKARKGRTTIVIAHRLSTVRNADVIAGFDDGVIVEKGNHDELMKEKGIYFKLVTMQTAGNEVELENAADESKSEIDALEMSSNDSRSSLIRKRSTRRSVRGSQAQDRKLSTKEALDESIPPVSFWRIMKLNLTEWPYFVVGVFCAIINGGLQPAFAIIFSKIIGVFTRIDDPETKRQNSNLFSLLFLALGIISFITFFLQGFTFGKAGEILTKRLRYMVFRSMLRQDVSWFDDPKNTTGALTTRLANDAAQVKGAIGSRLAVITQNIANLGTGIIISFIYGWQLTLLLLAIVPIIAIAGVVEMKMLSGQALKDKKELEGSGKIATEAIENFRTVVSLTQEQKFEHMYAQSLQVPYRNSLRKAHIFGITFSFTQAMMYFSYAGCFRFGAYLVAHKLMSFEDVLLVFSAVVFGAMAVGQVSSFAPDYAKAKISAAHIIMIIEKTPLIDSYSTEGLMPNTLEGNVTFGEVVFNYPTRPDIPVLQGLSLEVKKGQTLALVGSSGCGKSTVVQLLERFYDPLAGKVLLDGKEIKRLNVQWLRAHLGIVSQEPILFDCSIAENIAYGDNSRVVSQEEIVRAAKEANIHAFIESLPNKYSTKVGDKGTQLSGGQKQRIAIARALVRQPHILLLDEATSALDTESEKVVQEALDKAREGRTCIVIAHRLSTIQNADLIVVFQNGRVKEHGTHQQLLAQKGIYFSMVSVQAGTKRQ

`COc1cc2c(cc1OC)CN(CCCC1CCCc3c(OC)cccc31)CC2` (stereo not drawn): the efflux ratio at 2 h, 100 µM in series [1] is 4.4. The EC50 entry in series [2] is “Not Active”.

On to `COc1ccc(-c2ccc3c(c2)C=C(CC(=O)N2CCc4cc(OC)c(OC)cc4C2)CO3)cc1`, for which the efflux ratio at 2 h, 100 µM in series [1] was determined as 3.2. The pEC50 in series [3] was 5.24. Further, the “inhibition (INH)” value in series [4] is “Not Active”. Also, the EC50 result in series [2] is recorded as “Not Active”.

Regarding `COc1ccc(-c2ccc3c(c2)C=C(CCN2CCc4cc(OC)c(OC)cc4C2)CO3)cc1`, in series [1], the efflux ratio at 2 h, 100 µM is 4.9. Moreover, in series [3], the pEC50 was 5.92. The “inhibition (INH)” value in series [4] is given as “Not Active”. Further, in series [2], the EC50 result is on record as “Not Active”.

As for `COc1ccc(-c2ccc(OCCCN3CCc4cc(OC)c(OC)cc4C3)cc2)cc1`, the efflux ratio at 2 h, 100 µM in series [1] is 7.9. Further, in series [3], the pEC50 is 5.89. Moreover, in series [4], the “inhibition (INH)” value is recorded as “Not Active”. For the same compound, the EC50 result in series [2] is “Not Active”.

On to `COc1ccc(-c2ccc(NCCCN3CCc4cc(OC)c(OC)cc4C3)cc2)cc1`, for which, in series [1], the efflux ratio at 2 h, 100 µM is 2.2. Further, the pEC50 in series [3] is 5.74. Further, the “inhibition (INH)” value in series [4] was “Not Active”. In series [2], the EC50 entry is given as “Not Active”.

With `COc1ccc(-c2ccc(CC(=O)N3CCc4cc(OC)c(OC)cc4C3)cc2)cc1`, in series [1], the efflux ratio at 2 h, 100 µM amounted to 3.9. Moreover, the pEC50 in series [3] was 6.10; in series [2], 5.00. Moreover, the “inhibition (INH)” value in series [4] is listed as “Not Active”.

On to `COc1cc2c(cc1OC)CN(CCc1ccccc1-c1cccc(O)c1)CC2`, for which the efflux ratio at 2 h, 100 µM in series [1] was found to be 3.2. Moreover, the pEC50 in series [3] is 6.64. In addition, the “inhibition (INH)” value in series [4] was “Not Active”. Besides, the EC50 entry in series [2] is “Not Active”.

On to `COc1ccc(-c2ccc(OCCN3CCc4cc(OC)c(OC)cc4C3)cc2)cc1`, for which the efflux ratio at 2 h, 100 µM in series [1] amounted to 47. The pEC50 in series [3] is 6.03. Further, the “inhibition (INH)” value in series [4] is listed as “Not Active”. Moreover, the EC50 result in series [2] is given as “Not Active”.

In the case of `COc1cc2c(cc1OC)CN(CCCCOc1ccc(-c3ccc(O)cc3)cc1)CC2`, the efflux ratio at 2 h, 100 µM in series [1] was found to be 1.5. For the same compound, the EC50 entry in series [3] (mdck) and in series [2] was “Not Active” each time. Further, the “inhibition (INH)” value in series [4] was “Not Active”.

Take `COc1cc2c(cc1OC)CN(C(=O)c1ccc(-c3ccc(O)cc3)o1)CC2`: the efflux ratio at 2 h, 100 µM in series [1] was 4.5. Besides, the pEC50 in series [3] was 5.19. Further, the “inhibition (INH)” value in series [4] is “Not Active”. In series [2], the EC50 result is on record as “Not Active”.

As for `COc1cc2c(cc1OC)CN(CCc1ccc(-c3ccc(F)cc3)cc1)CC2`, the efflux ratio at 2 h, 100 µM in series [1] came out at 3.8. Further, the pEC50 in series [3] is 5.70. In addition, the “inhibition (INH)” value in series [4] is reported as “Not Active”. For the same compound, in series [2], the EC50 result was “Not Active”.

In the case of `COc1cc2c(cc1OC)CN(Cc1ccc(-c3ccc(O)cc3)cc1)CC2`, the pEC50 in series [3] was 5.03.

For the compound `COc1cc2c(cc1OC)CN(Cc1ccc(-c3ccc(O)cc3)o1)CC2`, the efflux ratio at 2 h, 100 µM in series [1] was determined as 5.7. For the same compound, in series [3], the pEC50 was 5.09. In addition, the “inhibition (INH)” value in series [4] was “Not Active”. Moreover, the EC50 result in series [2] was “Not Active”.

On to `COc1ccc(-c2ccc(CCN3CCc4cc(OC)c(OC)cc4C3)cc2)cc1`, for which the efflux ratio at 2 h, 100 µM in series [1] was 38. Besides, the pEC50 in series [3] is 6.24. In series [4], the “inhibition (INH)” value is reported as “Not Active”. Moreover, the EC50 entry in series [2] is “Not Active”.

Consider `COc1ccc(-c2ccc(OCCCCN3CCc4cc(OC)c(OC)cc4C3)cc2)cc1`, for which the efflux ratio at 2 h, 100 µM in series [1] came out at 6.6. In series [3], the pEC50 is 8.40. The “inhibition (INH)” value in series [4] is recorded as “Not Active”. In series [2], the EC50 result is “Not Active”.

`COc1cc2c(cc1OC)CN(Cc1ccc(-c3ccc(F)cc3)cc1)CC2`: in series [1], the efflux ratio at 2 h, 100 µM is 3.8. Further, the pEC50 in series [3] was 5.31. Also, the “inhibition (INH)” value in series [4] is reported as “Not Active”. The EC50 entry in series [2] is given as “Not Active”.

Regarding `COc1ccc(-c2ccc(CN3CCc4cc(OC)c(OC)cc4C3)cc2)cc1`, the efflux ratio at 2 h, 100 µM in series [1] came to 4.4. Besides, in series [2], the EC50 result was “Not Active”.

As for `COc1ccc(-c2ccc(C(=O)N3CCc4cc(OC)c(OC)cc4C3)o2)cc1`, the efflux ratio at 2 h, 100 µM in series [1] turned out to be 5.2. The pEC50 in series [3] was 6.04. Besides, the “inhibition (INH)” value in series [4] is recorded as “Not Active”. The EC50 result in series [2] is recorded as “Not Active”.

As to `COc1ccc(-c2ccc(CN3CCc4cc(OC)c(OC)cc4C3)o2)cc1`, the efflux ratio at 2 h, 100 µM in series [1] was 3.7. The negative logarithm of the EC50 (pEC50) in series [3] is 5.37. The “inhibition (INH)” value in series [4] is given as “Not Active”. Besides, in series [2], the EC50 entry was “Not Active”.

With `COc1cccc(-c2ccccc2CCN2CCc3cc(OC)c(OC)cc3C2)c1`, the efflux ratio at 2 h, 100 µM in series [1] is 4.1. The pEC50 in series [3] was 7.16; in series [2], 4.64. For the same compound, in series [4], the “inhibition (INH)” value is recorded as “Not Active”.
